Assay results: ChEMBL document CHEMBL3872233, “Topical Treatment of Leishmania tropica Infection Using (-)-α-Bisabolol Ointment in a Hamster Model: Effectiveness and Safety Assessment” (J Nat Prod, 2016)
Activity calls are given as the source filed them. The calls are words filed in the database; no cut-off is given here.

Columns and labels:
[1] = system: Syrian golden hamster; assay: Toxicity in Syrian hamster assessed as mean serum creatinine levels at 5 % administered tropically on footpad for 28 days (reference value: 0.21 +/- 0.2 mg/dl); format: organism-based, Mesocricetus auratus; details: in vivo, topical_or_ocular, 672 h
[2] = system: Syrian golden hamster; assay: Toxicity in Syrian hamster assessed as stress at 500 mg/kg, po or 5 % administered tropically on footpad for 28 days; format: organism-based, Mesocricetus auratus; details: in vivo, 672 h
[3] = system: Syrian golden hamster; assay: Toxicity in Syrian hamster infected with Leishmania tropica MHOM/MA/1988/LEM1314 promastigotes assessed as liver weight at 2.5 % administered tropically on footpad for 3 weeks starting at week 7 post infection measured 1 week post last dose (reference value: 3.3 +/- 0.2 g); format: organism-based, Mesocricetus auratus; details: in vivo, topical_or_ocular, 168 h
In short: (§1)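 Infected hamsters were treated daily for 21 days from week 7 post-infection (ointment 1–5%, 200 mg/kg gavage, or intralesional meglumine antimoniate 2 mg SbV/kg). Clinical signs and body weight were monitored during treatment and a 7-day follow-up. After sacrifice, liver and spleen were weighed and serum ALP, ALT, creatinine, urea and AST were measured with kits, compared with untreated infected animals.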

[4] = system: Syrian golden hamster; assay: Toxicity in Syrian hamster infected with Leishmania tropica MHOM/MA/1988/LEM1314 promastigotes assessed as mean serum ALP levels at 2.5 % administered tropically on footpad for 3 weeks starting at week 7 post infection measured 1 week post last dose (reference value: 14.4 +/- 0.9 U/L); format: organism-based, Mesocricetus auratus; details: in vivo, topical_or_ocular, 168 h
[5] = system: Syrian golden hamster; assay: Toxicity in Syrian hamster infected with Leishmania tropica MHOM/MA/1988/LEM1314 promastigotes assessed as spleen weight at 1 % administered tropically on footpad for 3 weeks starting at week 7 post infection measured 1 week post last dose (reference value: 178.8 +/- 1.2 mg); format: organism-based, Mesocricetus auratus; details: in vivo, topical_or_ocular, 168 h
[6] = system: Leishmania tropica; assay: (§2) Antileishmanial activity against Leishmania tropica MHOM/MA/1988/LEM1314 promastigotes infected in Syrian hamster assessed as reduction in parasite load in foodpad skin at 2.5 % administered once daily tropically on footpad for 3 weeks starting at week 7 post infection measured 1 week post last dose by qPCR analysis relative to control; format: functional; parameters: scale not given: the % may be the effect or the level left
In short: (§3)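 Hamsters were infected in the footpad and treated daily for 21 days from week 7 post-infection, n = 10/group, and sacrificed 1 week after the last dose. Footpad skin, liver and spleen DNA was assayed by L. tropica-specific TaqMan qPCR (chromosome 29 target), in triplicate with 50 ng DNA per 25 μL reaction. Load was interpolated from Ct on a calibration curve of promastigote DNA, relative to base-ointment controls.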

[7] = system: Syrian golden hamster; assay: Toxicity in Syrian hamster infected with Leishmania tropica MHOM/MA/1988/LEM1314 promastigotes assessed as liver weight at 1 % administered tropically on footpad for 3 weeks starting at week 7 post infection measured 1 week post last dose (reference value: 3.3 +/- 0.2 g); format: organism-based, Mesocricetus auratus; details: in vivo, topical_or_ocular, 168 h; in short: as §1
[8] = system: Leishmania tropica; assay: as §2, with “lesion thickness” for “parasite load in foodpad skin”, “5” for “2.5”, “dose” for “dose by qPCR analysis”; format: functional; parameters: scale not given: the % may be the effect or the level left
In short: (§4)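 L. tropica stationary-phase promastigotes (3 × 10^7 in 50 μL PBS) injected into the left hind footpad. Treatment began at week 7 (+75% footpad thickness) and ran daily for 21 days, n = 10/group. Routes were 50 mg ointment on the lesion (cetyl alcohol/lanolin/petrolatum base), gavage in olive oil, or intralesional meglumine antimoniate 2 mg SbV/kg. Lesion thickness was measured weekly against base-only ointment; sacrifice was 1 week after the last dose.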

[9] = system: Syrian golden hamster; assay: Toxicity in Syrian hamster infected with Leishmania tropica MHOM/MA/1988/LEM1314 promastigotes assessed as urea levels at 200 mg/kg administered through oral gavage for 3 weeks starting at week 7 post infection measured 1 week post last dose (reference value: 32.5 +/- 0.8 mg/dl); format: organism-based, Mesocricetus auratus; details: in vivo, 168 h
[10] = system: Syrian golden hamster; assay: Toxicity in Syrian hamster assessed as liver weight at 500 mg/kg administered through oral gavage for 28 days (reference value: 4.1 +/- 0.7 g); format: organism-based, Mesocricetus auratus; details: in vivo, 672 h
[11] = system: Leishmania tropica; assay: as §2, with “5” for “2.5”; format: functional; parameters: scale not given: the % may be the effect or the level left; in short: as §3
[12] = system: Leishmania tropica; assay: as §2, with “liver” for “foodpad skin”; format: functional, tissue-based; in short: as §3
[13] = system: Syrian golden hamster; assay: Toxicity in Syrian hamster infected with Leishmania tropica MHOM/MA/1988/LEM1314 promastigotes assessed as mean serum AST levels at 200 mg/kg administered through oral gavage for 3 weeks starting at week 7 post infection measured 1 week post last dose (reference value: 77.1 +/- 0.9 U/L); format: organism-based, Mesocricetus auratus; details: in vivo, 168 h
[14] = system: Leishmania tropica; assay: as §2, with “lesion thickness” for “parasite load in foodpad skin”, “1” for “2.5”, “dose” for “dose by qPCR analysis”; format: functional; parameters: scale not given: the % may be the effect or the level left; in short: as §4
[15] = system: Syrian golden hamster; assay: Toxicity in Syrian hamster infected with Leishmania tropica MHOM/MA/1988/LEM1314 promastigotes assessed as stress at 200 mg/kg administered through oral gavage for 3 weeks starting at week 7 post infection measured during compound dosing or measured 1 week post last dose; format: organism-based, Mesocricetus auratus; details: in vivo, 168 h
In short: (§5)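 Infected hamsters (footpad, 3 × 10^7 promastigotes) were gavaged daily for 21 days from week 7 post-infection at 200 mg/kg in olive oil, n=10.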

[16] = system: Syrian golden hamster; assay: Toxicity in Syrian hamster assessed as mean serum creatinine levels at 500 mg/kg administered through oral gavage for 28 days (reference value: 0.21 +/- 0.2 mg/dl); format: organism-based, Mesocricetus auratus; details: in vivo, 672 h
[17] = system: Syrian golden hamster; assay: Toxicity in Syrian hamster infected with Leishmania tropica MHOM/MA/1988/LEM1314 promastigotes assessed as mean serum AST levels at 2.5 % administered tropically on footpad for 3 weeks starting at week 7 post infection measured 1 week post last dose (reference value: 77.1 +/- 0.9 U/L); format: organism-based, Mesocricetus auratus; details: in vivo, topical_or_ocular, 168 h
[18] = system: Syrian golden hamster; assay: Toxicity in Syrian hamster infected with Leishmania tropica MHOM/MA/1988/LEM1314 promastigotes assessed as urea levels at 2.5 % administered tropically on footpad for 3 weeks starting at week 7 post infection measured 1 week post last dose (reference value: 32.5 +/- 0.8 mg/dl); format: organism-based, Mesocricetus auratus; details: in vivo, topical_or_ocular, 168 h
[19] = system: Syrian golden hamster; assay: Toxicity in Syrian hamster infected with Leishmania tropica MHOM/MA/1988/LEM1314 promastigotes assessed as mean serum ALT levels at 1 % administered tropically on footpad for 3 weeks starting at week 7 post infection measured 1 week post last dose (reference value: 81.6 +/- 4.9 U/L); format: organism-based, Mesocricetus auratus; details: in vivo, topical_or_ocular, 168 h
[20] = system: Syrian golden hamster; assay: Toxicity in Syrian hamster assessed as urea levels at 500 mg/kg administered through oral gavage for 28 days (reference value: 33.2 +/- 2.8 mg/dl); format: organism-based, Mesocricetus auratus; details: in vivo, 672 h
[21] = system: Syrian golden hamster; assay: Toxicity in Syrian hamster infected with Leishmania tropica MHOM/MA/1988/LEM1314 promastigotes assessed as redness at 200 mg/kg administered through oral gavage for 3 weeks starting at week 7 post infection measured during compound dosing or measured 1 week post last dose; format: organism-based, Mesocricetus auratus; details: in vivo, 168 h; in short: as §5
[22] = system: Leishmania tropica; assay: as §2, with “200 mg” for “2.5 %”, “through oral gavage” for “tropically on footpad”; format: functional; parameters: scale not given: the % may be the effect or the level left; in short: as §3

For `CC(C)=CCC[C@](C)(O)[C@@H]1CC=C(C)CC1` [LEVOMENOL], the Activity [1] was 0.19 mg/dL, the Activity [2] was “Non-Toxic” and the Activity [3] was 3.3 g. It also gave an Activity [4] of 13.3 U/L, an Activity [5] of 175.3 mg and an Activity [6] of 83%. The Activity [7] was 3.2 g, the Activity [8] was 55.2% and the Activity [9] was 34.4 mg/dL. For the same compound, the Activity [10] was 3.5 g, the Activity [11] was 82% and the Activity [12] was “Active”. For the same compound, the Activity [13] was 77.9 U/L, the Activity [14] was 49% and the Activity [15] was “Non-Toxic”. For the same compound, the Activity [16] was 0.19 mg/dL, the Activity [17] was 87 U/L and the Activity [18] was 33.6 mg/dL. For the same compound, the Activity [19] was 81.9 U/L, the Activity [20] was 33.7 mg/dL and the Activity [21] was “Non-Toxic”. It also gave an Activity [22] of 74%.
